# Assay outcomes deposited in PubChem BioAssay by several laboratories.
# APJ antagonist: antagonists of human apelin receptor APJ, primary screen, CHO-K1 cells, beta-arrestin complementation, luminescence. inhibition, % at 20 µM. P35414. AID 2521, 2010. 0.32% of 330,000 active;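 active = inhibition above about 40% at 20 µM, limit read from the data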;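 also: cells challenged with 10 nM apelin-13 agonist together with compound; plate controls were apelin-13 plus DMSO wells for no effect and DMSO wells lacking apelin-13 for full effect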
# Target sequence (P35414 whole entry, looked up): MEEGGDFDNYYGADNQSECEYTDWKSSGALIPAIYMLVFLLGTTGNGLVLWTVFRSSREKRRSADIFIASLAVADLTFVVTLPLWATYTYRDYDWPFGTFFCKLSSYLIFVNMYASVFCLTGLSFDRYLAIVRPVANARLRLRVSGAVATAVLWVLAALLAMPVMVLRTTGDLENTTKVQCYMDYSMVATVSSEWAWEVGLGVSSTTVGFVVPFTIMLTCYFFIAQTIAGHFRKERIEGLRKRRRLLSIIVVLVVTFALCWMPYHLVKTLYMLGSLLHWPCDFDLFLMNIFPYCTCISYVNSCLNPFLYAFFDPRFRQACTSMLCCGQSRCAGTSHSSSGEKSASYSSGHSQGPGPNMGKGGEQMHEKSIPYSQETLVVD
# m5-HT2A agonist: mouse Htr2a agonists via beta-arrestin recruitment, primary screen, cell-based, luminescence | 0.66% of 360,000 active | CHO-K1 mHTR2A beta-arrestin complementation; percent of 30 µM serotonin response | activation, % at 7.6 µM;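 active = activation above a run cutoff, the mean activation of all tested compounds plus 3 SD, cut at about 14% in these data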;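 also: 0% = plate median of compound wells and 100% = 30 µM serotonin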
# APJ agonist: agonists of human apelin receptor APJ, primary screen, CHO-K1 cells, PathHunter beta-arrestin, luminescence. 0% DMSO wells, 100% apelin. 0.11% of 330,000 active. AID 2520, 2010. activation, % at 20 µM. P35414;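 active = activation more than six SD over the plate average, tested at 20 µM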;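 also: 0% = DMSO alone and 100% = apelin-13 at 10 nM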
#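 Test system – PathHunter CHO-K1 APJ (AGTRL-1) beta-arrestin reporter cells · Input – 1000 cells/well · Compound – single test compound dose, 20 µM final, 1% DMSO · Times – compound stimulation 90 min at 25 °C, detection 60 min · Technique – beta-gal luminescence · Read-out basis – APJ–arrestin association signal · Control set – negative DMSO alone, positive Apelin-13 at 10 nM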
# EBI2 block: EBI2 receptor antagonists, beta-arrestin recruitment, primary screen, cell-based, luminescence, 7a,25-OHC stimulation, uHTS. 7a,25-OHC stimulated. 0.81% of 360,000 active. inhibition, % at 5 µM; in the data active = inhibition above about 38%;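 also: enzyme fragment complementation signal reports receptor beta-arrestin coupling in cells; 0% = agonist plus DMSO wells and 100% = wells without agonist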
# CXCR6 block: CXCR6 receptor inhibitors, primary screen, cell-based, beta-arrestin, luminescence, CHO-K1 PathHunter, 1536-well | AID 602244, 2012 | 0.36% of 360,000 active | inhibition, % at 20 µM | C-X-C chemokine receptor type 6 (Homo sapiens), O00574; in the data active = inhibition above about 34%, passing the limit was not always enough;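 also: antagonist mode with CXCL16 agonist at 10 nM final; 0% = 10 nM CXCL16 with DMSO and 100% = unstimulated wells without agonist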
# CCR6 antagonist: CCR6 receptor antagonists, primary screen, cell-based, CHO-K1, luminescence, beta-arrestin, uHTS; C-C chemokine receptor type 6 (Homo sapiens), P51684; AID 493098, 2011; CHO-K1 CCR6 PathHunter beta-arrestin, CCL20-stimulated; inhibition, % at 20 µM; 0.49% of 340,000 active;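 active = compounds whose inhibition of the agonist-driven luminescence signal at 20 µM reaches about 50%, limit read from the data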;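 also: cells stimulated with CCL20 at 14 nM final; plate controls were DMSO with CCL20 for no effect and DMSO without agonist for full effect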
# Active calls of the source: *; nt = not tested or not shown. Hits are enriched below; roughly 2.1% of the tested compounds scored in any of these assays.
SMILES,APJ antagonist,m5-HT2A agonist,APJ agonist,EBI2 block,CXCR6 block,CCR6 antagonist
O=C1c2ccccc2-c2nnc(-c3ccc(F)cc3)cc21,7,-3,-7,48*,20,45
O=C(c1[nH]nc2c1CCc1ccccc1-2)N1CCN(Cc2ccc3c(c2)OCO3)CC1,-2,-5,0,83*,3,15
Cc1ccc(/C=C/C(=O)OCC(=O)NCCN2C(=O)CSC2=O)o1,6,2,0,-1,2,0
O=C1NC(=S)SC1=C1CCCCCC1,17,-4,-4,-2,5,51*
COc1ccc(S(=O)(=O)NCc2cccnc2)cc1C,3,0,-1,-8,-4,5
Cc1ccccc1NC(=S)NC(=O)c1cc(-c2ccccc2)nc2ccccc12,21,4,1,8,29,56*
CCCN1CCN(C(=O)c2cc3c(s2)-c2ccccc2OC3)CC1,10,2,-2,88*,-2,10
CCn1c(SC(=O)NC2CCCCC2)nnc1-c1cccs1,-12,2,-2,6,15,51*
C[C@H](NC(=O)c1ncn(C)c1C(=O)N[C@@H](C)c1ccccc1)c1ccccc1,-3,-4,-3,-24,3,12
C=CCc1cccc(/C=N/NC(=O)C(C)Nc2ccc(C)cc2)c1O (centres undefined),10,-5,-1,41*,-6,29
NNC(=O)CSc1nc(-c2ccccc2)cn1-c1ccccc1,-4,3,-2,1,-2,-2
NC(=O)N/N=C(/CCCCCC/C(=N\NC(N)=O)c1ccccc1)c1ccccc1,7,-3,0,19,6,0
O=C(NC(=O)N1CCN(c2cccc(Cl)c2)CC1)c1ccc(Cl)cc1,5,5,1,0,4,11
COc1cccc(N2CC(C(=O)N3CCC4(CC3)CC(=O)c3ccccc3O4)CC2=O)c1 (centres undefined),12,9,-4,40,-8,5
CCOC(=O)N1CCN(C(=O)C2CCN(C(=O)c3ccccc3C)CC2)CC1,nt,-2,nt,3,109*,nt
CCN1/C(=C\C=C2\C(=O)N(C)C(=S)N2C)Sc2ccccc21,13,3,19*,21,23,38
O=[N+]([O-])c1cc(Cl)cc(/C=N\Nc2ccccn2)c1O,20,2,-7,32,78*,74*
Cc1ccc(NC(=O)CC2OC(=O)c3ccccc32)cc1S(=O)(=O)N1CCOCC1 (centres undefined),16,-2,-4,7,-6,5
CN(C)C(=O)CSc1cccc2cccnc12,35,-5,-7,19,55*,66*
CCCOc1ccc(C(=O)NCC(C)(C)N2CCOCC2)cc1,16,1,-2,-6,-10,1
Cc1nnc(N=c2ssnc2Cl)o1,21,4,-1,41*,13,56*
C[C@@H](NC(=O)c1ncn(Cc2ccccc2)c1C(=O)N[C@H](C)c1ccccc1)c1ccccc1,-5,-3,-5,48*,0,23
Cc1cccc2nc(-c3ccco3)c(Nc3ccccc3)n12,16,0,-4,0,4,18
Cc1cccc(Cn2c(=O)n(Cc3ccco3)c(=O)c3ccccc32)c1,14,-2,-2,61*,14,33
O=C(c1ccc(Cl)cc1)N1CCC(C(=O)N2CCN(c3ncccn3)CC2)CC1,10,1,-5,48*,-1,-5
SMILES,APJ antagonist,m5-HT2A agonist,APJ agonist,EBI2 block,CXCR6 block,CCR6 antagonist
O=C(CN1CCC(NC(=O)Nc2ccc(F)cc2)CC1)Nc1ccccc1[N+](=O)[O-],7,-11,0,20,-6,12
C[C@H]1CN([C@@H](C)CO)S(=O)(=O)c2ccc(-c3ccccc3)cc2O[C@H]1CN(C)C(=O)C1CCC1,nt,3,nt,7,-13,nt
CCN1C(=O)/C(=C/C=C2/Sc3ccc4ccccc4c3N2CCO)SC1=S,27,2,-3,12,9,51*
CC1=CC2C(C3C=CC2(C)C(=O)C3(C)O)C(C)(O)C1=O (centres undefined),nt,4,nt,-9,4,2
Cc1ccc(NC(=O)CN2C(=O)S/C(=C\c3cc(Cl)c(OCC(=O)O)c(Cl)c3)C2=O)cc1,16,-1,-2,0,-4,10
COC(=O)c1cc(=O)n(Cc2ccco2)c(=Nc2ccc(F)c(Cl)c2)s1,26,4,0,55*,8,11
CCC1C(=O)NCCN1C(=O)c1ccc2nc(Cc3cccc(Cl)c3)oc2c1 (centres undefined),-23,3,-2,-4,3,15
COc1ccc(/C=C/C(=O)c2ccc([N+](=O)[O-])o2)cc1OC,-126,nt,21,nt,nt,49
CCCCNCCOCCSc1ccc(Cl)cc1,12,30*,-4,15,4,3
C#CCN(C[C@@H]1[C@@H](OC(=O)NCc2ccccc2F)[C@@H](OC(=O)NCc2ccccc2F)Cn2c(=O)ccc(=O)n21)S(=O)(=O)c1ccc(C)cc1,nt,2,nt,55*,-1,nt
O=S(=O)(Nc1ccc(N=Nc2ccc(O)c3ccccc23)cc1)c1ccccc1,38,-6,-10,47*,34,61*
CCCCCCCCN1C(=O)[C@H](CC(=O)NCc2ccc(C)o2)C[C@@]2(C(=O)OCC)CCC=C12,nt,-4,nt,6,nt,nt
O=C(NC(=S)Nc1ccc(C(=O)N2CCOCC2)cc1)c1ccc([N+](=O)[O-])cc1,9,1,-5,-2,30,63*
C/C=C/C1=CC(=O)C[C@H](c2ccc(Cl)cc2)C1,-1,-1,-4,-2,2,14
CN(NS(C)(=O)=O)c1c(C#N)c(C(F)(F)F)nn1C,-7,-6,-1,3,-2,13
COc1cc(/C=C/C(=O)/C=C(O)/C=C/c2ccc(O)c(OC)c2)ccc1O,4,-2,-8,-4,33,54*
Cc1cc(C)n(CC(=O)NCc2ccccc2)c(=O)c1C#N,13,4,0,2,2,-7
CSCCC(C(=O)NC(C)(C)C)n1c(-c2ccc3c(c2)OCO3)nc2ccccc21 (centres undefined),nt,-5,nt,4,nt,nt
O=C(NNc1ccc([N+](=O)[O-])cc1)c1ccco1,-9,2,7,-1,14,30
CCN(CC)CCCNC(=O)c1cc2nc3c(c(C(F)(F)F)n2n1)CCc1ccccc1-3,0,-4,0,1,12,21
Cc1nn(Cc2c(F)c(F)c(F)c(F)c2F)c(C)c1NC(=O)c1ccc(COc2cc(Cl)ccc2Cl)cc1,4,-1,-4,51*,0,-12
NC(=O)c1cc(-c2ccccc2)sc1NC(=O)Cc1ccc(S(=O)(=O)N2CCOCC2)s1,6,-3,0,50*,-1,-16
